The values that follow come from ChEMBL document CHEMBL3865782 (2016).

Holding throughout (format): functional
Experiment [1] deals with Bacillus subtilis. As to the kind of experiment: Antibacterial activity against Bacillus subtilis P10C derived after 10 passage in presence of JBIR-100 after 16 to 18 hrs by microbroth dilution assay. The essentials: (§1)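 Mutants were derived from B. subtilis ATCC 47096 in three independent cultures. Each was passaged 10 times every 24 h at 37 °C in LB, starting at 0.5× MIC and raised in 0.5× MIC steps. Isolates were restreaked three times on drug-free LB agar to confirm stability.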
(In general: In broth dilution the organism is exposed to a series of concentrations in liquid medium.)

In experiment [2] the test system is Bacillus subtilis. As to the kind of experiment: Antibacterial activity against Bacillus subtilis ATCC 47096 after 16 to 18 hrs by microbroth dilution assay. The essentials: (§2)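 Broth microdilution per CLSI in LB at 37 °C with aeration. Twofold serial dilutions from a starting concentration of 64 μM were added to wells holding ~5 × 10^4 CFU of the test strain. Turbidity was read after 16–18 h. MIC was taken as the lowest concentration with no visible growth.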

Experiment [3] deals with Bacillus subtilis. As to the kind of experiment: Antibacterial activity against Bacillus subtilis P10B derived after 10 passage in presence of JBIR-100 after 16 to 18 hrs by microbroth dilution assay. The essentials: as §1
Experiment [4] relates to Bacillus subtilis. As to the kind of experiment: Antibacterial activity against Bacillus subtilis P10A derived after 10 passage in presence of JBIR-100 after 16 to 18 hrs by microbroth dilution assay. The method, boiled down:
as §1

Experiment [5] has as its system Bacillus subtilis. As to the kind of experiment: Antibacterial activity against Bacillus subtilis P10B derived after 10 passage in presence of JBIR-100 after 16 to 18 hrs by microbroth dilution assay relative to Bacillus subtilis ATCC 47096.
The test system of experiment [6] is Bacillus subtilis. The experiment in a line: Antibacterial activity against Bacillus subtilis P10C derived after 10 passage in presence of JBIR-100 after 16 to 18 hrs by microbroth dilution assay relative to Bacillus subtilis ATCC 47096.
The test system of experiment [7] is Bacillus subtilis. As to the kind of experiment: Antibacterial activity against Bacillus subtilis P10A derived after 10 passage in presence of JBIR-100 after 16 to 18 hrs by microbroth dilution assay relative to Bacillus subtilis ATCC 47096.
The nature of experiment [8]: Antifungal activity against Kluyveromyces lactis after 16 to 18 hrs by microbroth dilution assay. The method, boiled down: (§3)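 Yeast grown in YPD at 30 °C with aeration. CLSI microdilution used two-fold dilutions from a 64 μM start and ~5 × 10^4 CFU per well. Visible turbidity was scored at 16–18 h. The MIC was the lowest concentration without visible growth.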
In a further experiment the test system is Debaryomyces hansenii. The experiment in a line: Antifungal activity against Debaryomyces hansenii after 16 to 18 hrs by microbroth dilution assay. The method, boiled down:
as §3

The test system of experiment [9] is Bacillus subtilis. The experiment in a line: Antibacterial activity against Bacillus subtilis ATCC 47096 assessed as induction of membrane damage after 30 mins by propidium iodide staining based fluorescent microscopic analysis. The essentials:
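Cells grown in LB at 37 °C to OD600 0.5 were resuspended in PBS pH 7.4 with DMSO vehicle, 8, 32 or 64 μM compound for 30 min at ~22 °C. Cells were then washed, stained with 10 μM propidium iodide for 15 min, immobilized in agarose, and imaged by confocal fluorescence and DIC microscopy.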

The next experiment concerns Enterococcus faecium. As to the kind of experiment: Antibacterial activity against Vancomycin-resistant Enterococcus faecium U503 after 16 to 18 hrs by microbroth dilution assay. The essentials: as §2
Experiment [10] is described as follows: Antifungal activity against Zygosaccharomyces rouxii after 40 to 42 hrs by microbroth dilution assay. The essentials:
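CLSI microdilution in YPD at 30 °C with aeration. Two-fold serial dilutions started at 64 μM, with ~5 × 10^4 CFU per well. Incubation was extended to 40–42 h before turbidity inspection. The MIC was the lowest concentration inhibiting visible growth.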

The subject of experiment [11] is Escherichia coli. As to the kind of experiment: Antibacterial activity against Escherichia coli DH5alpha after 16 to 18 hrs by microbroth dilution assay. The conditions noted are these: DH5[alpha]. The essentials: (§4)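 CLSI microbroth dilution. Compound was two-fold serially diluted from a 64 μM starting concentration into wells holding ~5 × 10^4 CFU of the test strain. After 16–18 h incubation, the MIC was taken as the lowest concentration causing no visible turbidity.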

Another experiment concerns Pseudomonas putida. As to the kind of experiment: Antibacterial activity against Pseudomonas putida KT2440 after 16 to 18 hrs by microbroth dilution assay. The method, boiled down: as §4
In experiment [12] the test system is Bacillus subtilis. The experiment in a line: Antibacterial activity against Bacillus subtilis subsp. subtilis str. 168 after 16 to 18 hrs by microbroth dilution assay. The method, boiled down: (§5)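 Broth microdilution following CLSI, in LB at 37 °C with aeration. Starting at 64 μM, two-fold serial dilutions were added to wells holding ~5 × 10^4 CFU. Turbidity was inspected after 16–18 h. The MIC was the lowest concentration that inhibited visible growth.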

Experiment [13] concerns Bacillus subtilis. As to the kind of experiment: Antibacterial activity against Bacillus subtilis ATCC 47096 assessed as induction of membrane depolarization after 30 mins by DiOC2(3) dye based flow cytometric analysis. The essentials:
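Three independent LB cultures grown to OD600 0.5 were diluted into PBS containing DiOC2(3) with DMSO vehicle, 5 μM CCCP (positive control), or 0.1–1.0 μM compound. Cells were mixed 30 min at ~22 °C and analysed by flow cytometry. Red/green fluorescence ratio geometric means were normalized to vehicle.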
(A flow cytometer gives signals particle by particle.)

Experiment [14] concerns Bacillus subtilis. The experiment in a line: Bactericidal activity against Bacillus subtilis ATCC 47096 after 16 hrs. The conditions noted are these: ATCC 47096, 16 h, read-out: MBC=>99.9.
Another experiment has as its system Candida albicans. The experiment in a line: Antifungal activity against Candida albicans after 16 to 18 hrs by microbroth dilution assay. The essentials:
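CLSI microbroth dilution in YPD at 30 °C with aeration. Two-fold serial dilutions started at 128 μM, with ~5 × 10^4 CFU per well. Turbidity was inspected after 16–18 h. The MIC was the lowest concentration inhibiting visible growth.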

The test system of the next experiment is Bacillus cereus. The experiment in a line: Antibacterial activity against Bacillus cereus ATCC 4342 after 16 to 18 hrs by microbroth dilution assay. The method, boiled down: as §5
In the next experiment the test system is Bacillus thuringiensis. The experiment in a line: Antibacterial activity against Bacillus sp. Al Hakam after 16 to 18 hrs by microbroth dilution assay. The essentials: as §5
In experiment [15] the test system is Escherichia coli. As to the kind of experiment: Antibacterial activity against Escherichia coli MC1061 after 16 to 18 hrs by microbroth dilution assay. The method, boiled down:
as §4

A further experiment relates to Staphylococcus aureus. The experiment in a line: Antibacterial activity against Methicillin-resistant Staphylococcus aureus USA300 after 16 to 18 hrs by microbroth dilution assay. The essentials: as §2
In experiment [16] the test system is Bacillus subtilis. As to the kind of experiment: Bactericidal activity against Bacillus subtilis ATCC 47096 at 8 to 32 uM after 16 hrs. The method, boiled down: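 Mid-exponential cultures (OD600 0.4, diluted 1000-fold from stationary cultures into LB) were treated with vehicle (DMSO), 8, 16 or 32 μM at 37 °C. OD595 was read every 10 min for 16 h with shaking between reads. Values were normalized to 0.4 at t = 0 and averaged over three independent cultures.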

A short description of experiment [17]: Antifungal activity against Saccharomyces cerevisiae after 16 to 18 hrs by microbroth dilution assay. The method, boiled down:
as §3

Experiment [18] deals with Mycolicibacterium smegmatis. As to the kind of experiment: Antibacterial activity against Mycobacterium smegmatis NRRL B-14616 after 16 to 18 hrs by microbroth dilution assay. The method, boiled down: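 Broth microdilution following CLSI, in LB with 0.05% Tween 80 at 37 °C with aeration. Two-fold serial dilutions started at 64 μM, with ~5 × 10^4 CFU per well. Wells were read by visible turbidity after 16–18 h. The MIC was the lowest concentration preventing visible growth.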

Structures are written as SMILES. Values after ≈ are worked out from the molar mass of the structure shown. Active and inactive are the calls of the source. Where only a bound is given, the exact number is not on record here.

As for `CC1(C)S[C@@H]2[C@H](NC(=O)[C@H](N)c3ccccc3)C(=O)N2[C@H]1C(=O)O` [AMPICILLIN], the MIC in the experiment with Bacillus subtilis [1] was 0.125 µM; against Bacillus subtilis [2], 0.125 µM (≈ 0.0437 µg/mL); in the experiment on Bacillus subtilis [3], 0.125 µM; in the experiment with Bacillus subtilis [4] it was 0.125 µM.

For `CN[C@H](CC(C)C)C(=O)N[C@H]1C(=O)N[C@@H](CC(N)=O)C(=O)N[C@H]2C(=O)N[C@H]3C(=O)N[C@H](C(=O)N[C@H](C(=O)O)c4cc(O)cc(O)c4-c4cc3ccc4O)[C@H](O)c3ccc(c(Cl)c3)Oc3cc2cc(c3O[C@@H]2O[C@H](CO)[C@@H](O)[C@H](O)[C@H]2O[C@H]2C[C@](C)(N)[C@H](O)[C@H](C)O2)Oc2ccc(cc2Cl)[C@H]1O` [VANCOMYCIN], the MIC is 0.0625 µM in the experiment on Bacillus subtilis [1], 0.125 µM (≈ 0.181 µg/mL) against Bacillus subtilis [2], 0.0625 µM with Bacillus subtilis [3] and 0.125 µM in the experiment on Bacillus subtilis [4]. The “fold change (FC)” value in the experiment on Bacillus subtilis [5], in the experiment with Bacillus subtilis [6] and in the experiment with Bacillus subtilis [7] was 2 throughout.

As for `CO[C@H]1/C=C/O[C@@]2(C)Oc3c(C)c(O)c4c(O)c(c(/C=N/N5CCN(C)CC5)c(O)c4c3C2=O)NC(=O)/C(C)=C\C=C\[C@H](C)[C@H](O)[C@@H](C)[C@@H](O)[C@@H](C)[C@H](OC(C)=O)[C@@H]1C` [RIFAMPIN], the MIC with Bacillus subtilis [1] was determined as 0.125 µM; in the experiment on Bacillus subtilis [2], 0.0625 µM (≈ 0.0514 µg/mL); in the experiment on Bacillus subtilis [3] it was 0.125 µM; in the experiment with Bacillus subtilis [4], 0.25 µM. Moreover, the “fold change (FC)” value in the experiment on Bacillus subtilis [5], in the experiment with Bacillus subtilis [6] and in the experiment with Bacillus subtilis [7] was 2 - 4 in each case.

With `O=C(N[C@H](CO)[C@H](O)c1ccc([N+](=O)[O-])cc1)C(Cl)Cl` [CHLORAMPHENICOL], the MIC in the experiment with Bacillus subtilis [1] turned out to be 8 µM; against Bacillus subtilis [2], 8 µM (≈ 2.59 µg/mL); with Bacillus subtilis [3], 8 µM; in the experiment on Bacillus subtilis [4] it was 4 µM. The “fold change (FC)” value in the experiment on Bacillus subtilis [5], with Bacillus subtilis [6] and with Bacillus subtilis [7] was 2 each time.

As to `NC[C@H]1O[C@H](O[C@H]2[C@H](O)[C@@H](O[C@H]3O[C@H](CO)[C@@H](O)[C@H](N)[C@H]3O)[C@H](N)C[C@@H]2N)[C@H](O)[C@@H](O)[C@@H]1O` [KANAMYCIN], the MIC stood at 64 µM in the experiment on Bacillus subtilis [1], 256 µM (≈ 124 µg/mL) with Bacillus subtilis [2], 64 µM in the experiment with Bacillus subtilis [3] and 128 µM with Bacillus subtilis [4]. Also, the “fold change (FC)” value in the experiment on Bacillus subtilis [5], in the experiment on Bacillus subtilis [6] and with Bacillus subtilis [7] was 2 - 4 in each case.

In the case of `O=C(O)c1cn(C2CC2)c2cc(N3CCNCC3)c(F)cc2c1=O` [CIPROFLOXACIN], the MIC in the experiment with Bacillus subtilis [1] came out at 0.125 µM; against Bacillus subtilis [2], 0.125 µM (≈ 0.0414 µg/mL); in the experiment with Bacillus subtilis [3], 0.125 µM; in the experiment on Bacillus subtilis [4], 0.125 µM.

Turning to `Oc1cc(Cl)ccc1Oc1ccc(Cl)cc1Cl` [TRICLOSAN], the MIC in the experiment on Bacillus subtilis [1] is 8 µM; against Bacillus subtilis [2], 8 µM (≈ 2.32 µg/mL); with Bacillus subtilis [3] it was 8 µM; in the experiment with Bacillus subtilis [4], 8 µM.

`CO[C@H]1/C=C/C=C(\C)C[C@H](C)[C@H](O)[C@H](C)/C=C(C)/C=C(\C)C(=O)O[C@@H]1[C@@H](C)[C@@H](O)[C@H](C)[C@@]1(O)C[C@@H](OC(=O)/C=C/C(=O)O)[C@H](C)[C@@H](C(C)C)O1`: the MIC in experiment [8] is more than 64 µM; against Debaryomyces hansenii it was 8 µM (≈ 5.64 µg/mL); in the experiment with Bacillus subtilis [1], 16 µM; against Enterococcus faecium it was 16 µM (≈ 11.3 µg/mL); in experiment [10], 32 µM (≈ 22.6 µg/mL); with Bacillus subtilis [2], 8 µM (≈ 5.64 µg/mL). Also, the MIC against Escherichia coli [11] was more than 64 µM; in the experiment with Pseudomonas putida it was more than 64 µM; against Bacillus subtilis [12], 8 µM (≈ 5.64 µg/mL); against Candida albicans it was more than 128 µM; with Bacillus cereus, 4 µM (≈ 2.82 µg/mL); in the experiment with Bacillus subtilis [3] it was 16 µM. The MIC was 4 µM (≈ 2.82 µg/mL) with Bacillus thuringiensis; 16 µM in the experiment on Bacillus subtilis [4]; more than 64 µM against Escherichia coli [15]; 4 µM (≈ 2.82 µg/mL) in the experiment with Staphylococcus aureus; more than 64 µM in experiment [17]; more than 64 µM in experiment [18]. Also, the Activity result in the experiment on Bacillus subtilis [9] and with Bacillus subtilis [13] was “Dose-dependent effect” in each case. The MBC in the experiment on Bacillus subtilis [14] is 16 µM (≈ 11.3 µg/mL). Further, the outcome in the experiment on Bacillus subtilis [16] was Active.

One may read the MIC as the smallest concentration in the dilution series that meets the test's criterion for growth inhibition. A word on the MBC: it is the smallest concentration meeting the test's criterion for killing.
